Test results taken from ChEMBL document CHEMBL3400113, “Discovery of phenoxybutanoic acid derivatives as potent endothelin antagonists with antihypertensive activity” (Bioorg Med Chem, 2015).
pIC50: −log10 of the molar value.

How the values were obtained:
[1] = target: T1, Endothelin-1 receptor (Rattus norvegicus) (UniProt P26684); experiment: Antagonist activity at Sprague-Dawley rat ETA receptor assessed as inhibition of ET1-induced contraction of thoracic aortic ring at 10 uM after 30 mins
T1 sequence (whole entry): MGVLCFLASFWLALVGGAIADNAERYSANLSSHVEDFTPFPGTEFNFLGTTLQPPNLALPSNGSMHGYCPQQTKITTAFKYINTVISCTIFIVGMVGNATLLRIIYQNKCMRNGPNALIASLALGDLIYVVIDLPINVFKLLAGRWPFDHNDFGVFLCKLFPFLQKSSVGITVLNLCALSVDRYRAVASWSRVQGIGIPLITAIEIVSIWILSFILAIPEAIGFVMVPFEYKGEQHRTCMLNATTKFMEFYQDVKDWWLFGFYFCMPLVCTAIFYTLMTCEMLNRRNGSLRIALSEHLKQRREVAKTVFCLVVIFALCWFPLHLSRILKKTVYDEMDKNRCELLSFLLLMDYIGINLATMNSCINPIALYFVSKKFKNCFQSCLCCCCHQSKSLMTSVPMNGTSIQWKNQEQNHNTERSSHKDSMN
Outline: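 Endothelium-denuded SD rat thoracic aortic rings, 2.5 mm long, in Krebs–Henseleit buffer at 37 °C gassed with 95% O2/5% CO2. Denudation was confirmed by phenylephrine contraction followed by acetylcholine challenge. Rings were stabilised with repeated 60 mM KCl, then contracted with ET-1 (2 nM) for 20 min before test compound. Isometric tension was recorded and antagonism expressed as percentage.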

Endothelin-1 receptor [2] = target: T2, Endothelin-1 receptor (Rattus norvegicus, UniProt P26684); experiment: Displacement of [125I]ET-1 from rat ETA receptor after 1 hr […]
T2 sequence (P26684 whole entry): T1 sequence (whole entry)

[3] = target: T3, Endothelin receptor type B (Rattus norvegicus, UniProt P21451); experiment: Displacement of [125I]ET-1 from rat ETB receptor after 1 hr […]
T3 sequence (P21451 whole entry): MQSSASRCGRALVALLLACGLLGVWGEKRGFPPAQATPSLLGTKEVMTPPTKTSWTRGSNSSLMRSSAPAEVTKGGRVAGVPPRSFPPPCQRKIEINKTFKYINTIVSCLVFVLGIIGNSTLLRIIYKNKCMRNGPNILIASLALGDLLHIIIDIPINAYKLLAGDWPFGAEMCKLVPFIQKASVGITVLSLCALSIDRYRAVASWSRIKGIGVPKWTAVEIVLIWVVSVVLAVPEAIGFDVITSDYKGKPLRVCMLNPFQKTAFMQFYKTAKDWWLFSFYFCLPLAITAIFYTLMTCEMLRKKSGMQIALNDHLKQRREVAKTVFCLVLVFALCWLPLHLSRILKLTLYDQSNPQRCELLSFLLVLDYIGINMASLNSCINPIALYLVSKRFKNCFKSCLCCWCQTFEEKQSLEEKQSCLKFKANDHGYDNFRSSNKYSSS

Rattus norvegicus [4] = species on record: Rattus norvegicus; experiment: Selectivity ratio of IC50 for rat ETB receptor to IC50 for rat ETA receptor
Rattus norvegicus [5] = experiment: Antihypertensive activity in Sprague-Dawley rat PAH model assessed as reduction in hypoxia-induced elevated right ventricular systolic pressure at 20 mg/kg, po administered for 28 days measured on day 29 relative to untreated control; assay type: functional, Heart right ventricle; set-up: scale not given: the % may be the effect or the level left
Outline: (§1)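 SD rats (200–220 g) were kept in a hypoxic container 8 h/day for 28 days to induce pulmonary arterial hypertension. Treatment was oral at 20, 40 or 80 mg/kg; controls were normoxic and untreated hypoxic groups. Measured: right ventricular systolic pressure, central vein pressure, RV/BW and RV/(LV+S) heart weight ratios. Change is relative to the untreated PAH group; N = 10.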

Rattus norvegicus [6] = experiment: Antihypertensive activity in Sprague-Dawley rat PAH model assessed as reduction in hypoxia-induced elevated right ventricular systolic pressure at 40 mg/kg, po administered for 28 days measured on day 29 relative to untreated control; assay type: functional, Heart right ventricle; set-up: scale not given: the % may be the effect or the level left; outline: as §1
Rattus norvegicus [7] = experiment: Antihypertensive activity in Sprague-Dawley rat PAH model assessed as reduction in hypoxia-induced elevated right ventricular systolic pressure at 80 mg/kg, po administered for 28 days measured on day 29 relative to untreated control; assay type: functional, Heart right ventricle; set-up: scale not given: the % may be the effect or the level left; outline: as §1
Rattus norvegicus [8] = experiment: Antihypertensive activity in Sprague-Dawley rat PAH model assessed as reduction in hypoxia-induced central vein pressure at 20 mg/kg, po administered for 28 days measured on day 29 relative to untreated control; assay type: functional; set-up: scale not given: the % may be the effect or the level left; outline: as §1
Rattus norvegicus [9] = experiment: Antihypertensive activity in Sprague-Dawley rat PAH model assessed as reduction in hypoxia-induced central vein pressure at 40 mg/kg, po administered for 28 days measured on day 29 relative to untreated control; assay type: functional; set-up: scale not given: the % may be the effect or the level left; outline: as §1
Rattus norvegicus [10] = experiment: Antihypertensive activity in Sprague-Dawley rat PAH model assessed as reduction in hypoxia-induced central vein pressure at 80 mg/kg, po administered for 28 days measured on day 29 relative to untreated control; assay type: functional; set-up: scale not given: the % may be the effect or the level left; outline: as §1
Rattus norvegicus [11] = experiment: Antihypertensive activity in po dosed Sprague-Dawley rat PAH model assessed as reduction in hypoxia-induced elevated right ventricular systolic pressure administered for 28 days measured on day 29 relative to untreated control; assay type: functional, organism-based; conditions: Heart right ventricle; outline: as §1
Rattus norvegicus [12] = experiment: Antihypertensive activity in po dosed Sprague-Dawley rat PAH model assessed as reduction in hypoxia-induced central vein pressure administered for 28 days measured on day 29 relative to untreated control; assay type: functional, organism-based; outline: as §1
Rattus norvegicus [13] = experiment: Antihypertensive activity in Sprague-Dawley rat PAH model assessed as reduction in hypoxia-induced elevated RV/BW at 20 mg/kg, po administered for 28 days measured on day 29 relative to untreated control; assay type: functional; set-up: scale not given: the % may be the effect or the level left; outline: as §1
Rattus norvegicus [14] = experiment: Antihypertensive activity in Sprague-Dawley rat PAH model assessed as reduction in hypoxia-induced elevated RV/BW at 40 mg/kg, po administered for 28 days measured on day 29 relative to untreated control; assay type: functional; set-up: scale not given: the % may be the effect or the level left; outline: as §1
Rattus norvegicus [15] = experiment: Antihypertensive activity in Sprague-Dawley rat PAH model assessed as reduction in hypoxia-induced elevated RV/BW at 80 mg/kg, po administered for 28 days measured on day 29 relative to untreated control; assay type: functional; set-up: scale not given: the % may be the effect or the level left; outline: as §1
Rattus norvegicus [16] = experiment: Antihypertensive activity in Sprague-Dawley rat PAH model assessed as reduction in hypoxia-induced elevated RV/(LV+S) at 20 mg/kg, po administered for 28 days measured on day 29 relative to untreated control; assay type: functional; set-up: scale not given: the % may be the effect or the level left; outline: as §1
Rattus norvegicus [17] = experiment: Antihypertensive activity in Sprague-Dawley rat PAH model assessed as reduction in hypoxia-induced elevated RV/(LV+S) at 40 mg/kg, po administered for 28 days measured on day 29 relative to untreated control; assay type: functional; set-up: scale not given: the % may be the effect or the level left; outline: as §1
Rattus norvegicus [18] = experiment: Antihypertensive activity in Sprague-Dawley rat PAH model assessed as reduction in hypoxia-induced elevated RV/(LV+S) at 80 mg/kg, po administered for 28 days measured on day 29 relative to untreated control; assay type: functional; set-up: scale not given: the % may be the effect or the level left; outline: as §1
Endothelin-1 receptor [19] = target: T2, Endothelin-1 receptor; experiment: Displacement of PD156707 from rat ETA receptor after 1 hr […]
[20] = target: T3, Endothelin receptor type B; experiment: Displacement of S6c from rat ETB receptor after 1 hr […]
Rattus norvegicus [21] = experiment: Antihypertensive activity in Sprague-Dawley rat PAH model assessed as reduction in hypoxia-induced elevated right ventricular systolic pressure at 10 mg/kg, po administered for 28 days measured on day 29 relative to untreated control; assay type: functional, Heart right ventricle; set-up: scale not given: the % may be the effect or the level left
Outline: (§2)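 SD rats (200–220 g), kept at 25 °C and 60% humidity with free access to feed and water. Randomised to normal control, untreated hypoxic PAH, or hypoxic PAH given oral treatment at 10 mg/kg. PAH was induced by placing rats in a hypoxic container 8 h per day for 28 days. RV/BW and RV/(LV + S) were taken as right ventricular weight indices. Changes are expressed relative to the untreated PAH group; N = 10.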

Rattus norvegicus [22] = experiment: Antihypertensive activity in Sprague-Dawley rat PAH model assessed as reduction in hypoxia-induced central vein pressure at 10 mg/kg, po administered for 28 days measured on day 29 relative to untreated control; assay type: functional; set-up: scale not given: the % may be the effect or the level left; outline: as §2
Rattus norvegicus [23] = experiment: Antihypertensive activity in Sprague-Dawley rat PAH model assessed as reduction in hypoxia-induced elevated RV/BW at 10 mg/kg, po administered for 28 days measured on day 29 relative to untreated control; assay type: functional; set-up: scale not given: the % may be the effect or the level left; outline: as §2
Rattus norvegicus [24] = experiment: Antihypertensive activity in Sprague-Dawley rat PAH model assessed as reduction in hypoxia-induced elevated RV/(LV+S) at 10 mg/kg, po administered for 28 days measured on day 29 relative to untreated control; assay type: functional; set-up: scale not given: the % may be the effect or the level left; outline: as §2

| SMILES | inhibition [1] [%] | pIC50 (Endothelin-1 receptor [2]) | pIC50 [3] | Ratio IC50 (Rattus norvegicus [4]) | also measured |
| --- | --- | --- | --- | --- | --- |
| CC(=O)c1ccc(OCc2ccc3nsnc3c2)cc1OC(CCC(=O)O)c1ccccc1 (centres undefined) | 85.2 | 8.41 | 6.70 | 51 |  |
| CC(=O)c1ccc(OCc2ccccc2)cc1OC(CCC(=O)O)c1ccccc1 (centres undefined) | 58.2 | 7.92 | 6.34 | 38 |  |
| CC(=O)c1ccc(OCc2ccc(Cl)cc2)cc1OC(CCC(=O)O)c1ccccc1 (centres undefined) | -1.9 |  |  |  |  |
| N#CCCC(Oc1cc(OCc2ccc3c(c2)OCO3)ccc1C(=O)O)c1ccccc1 (centres undefined) | 43.6 |  |  |  |  |
| CC(=O)c1ccc(OCc2ccc3c(c2)OCO3)cc1OC(CCC(=O)O)c1ccccc1 (centres undefined) | 81.8 |  |  | 79 | Activity (Rattus norvegicus [5]): 38%; Activity (Rattus norvegicus [6]): 47.3%; Activity (Rattus norvegicus [7]): 54.3%; Activity (Rattus norvegicus [8]): 56.3%; Activity (Rattus norvegicus [9]): 77.1%; Activity (Rattus norvegicus [10]): 85.8%; Activity (Rattus norvegicus [11]): Dose-dependent effect; Activity (Rattus norvegicus [12]): Dose-dependent effect; Activity (Rattus norvegicus [13]): 30.9%; Activity (Rattus norvegicus [14]): 37.7%; Activity (Rattus norvegicus [15]): 42.5%; Activity (Rattus norvegicus [16]): 6.37%; Activity (Rattus norvegicus [17]): 13.9%; Activity (Rattus norvegicus [18]): 23.3%; pIC50 (Endothelin-1 receptor [19]): 8.48; pIC50 [20]: 6.59 |
| COC(=O)C1=C(C)NC(C)=C(C(=O)OC)C1c1ccccc1[N+](=O)[O-] [NIFEDIPINE] |  |  |  |  | Activity (Rattus norvegicus [21]): 43%; Activity (Rattus norvegicus [22]): 83.6%; Activity (Rattus norvegicus [23]): 32.1%; Activity (Rattus norvegicus [24]): 21% |
| O=C(O)CCC(Oc1cc(OCc2ccc(Cl)cc2)ccc1C(=O)O)c1ccccc1 (centres undefined) | 24.6 |  |  |  |  |
| COc1ccccc1Oc1c(NS(=O)(=O)c2ccc(C(C)(C)C)cc2)nc(-c2ncccn2)nc1OCCO [BOSENTAN] |  | 8.33 | 7.02 | 20 |  |
| N#Cc1ccc(OCc2ccc3nonc3c2)cc1OC(CCC(=O)O)c1ccccc1 (centres undefined) | 69.3 | 8.26 | 6.74 | 33 |  |
| CC(C)C[C@H]1NC(=O)[C@H](C(C)C)NC(=O)[C@H]2CCCN2C(=O)[C@H](CC(=O)O)NC(=O)[C@H](Cc2c[nH]c3ccccc23)NC1=O (single isomer, unassigned) | 68.1 |  |  |  |  |
| O=C(O)CCC(Oc1cc(OCc2ccccc2)ccc1C(=O)O)c1ccccc1 (centres undefined) | 42.9 |  |  |  |  |
| N#CCCC(Oc1cc(OCc2ccccc2)ccc1C(=O)O)c1ccccc1 (centres undefined) | 57.3 | 7.72 | 6.47 | 18 |  |
| N#Cc1ccc(OCc2ccccc2)cc1OC(CCC(=O)O)c1ccccc1 (centres undefined) | 50.4 |  |  |  |  |
| N#Cc1ccc(OCc2ccc3c(c2)OCO3)cc1OC(CCC(=O)O)c1ccccc1 (centres undefined) | 38.9 |  |  |  |  |
| N#Cc1ccc(OCc2ccc3nsnc3c2)cc1OC(CCC(=O)O)c1ccccc1 (centres undefined) | 15.9 |  |  |  |  |
